Measurements reported in ChEMBL document CHEMBL1124444, “Hydroxyacetophenone-derived antagonists of the peptidoleukotrienes” (1989).

Tests used:
[1] = biological target: T1, Cysteinyl leukotriene receptor 1 (Cavia porcellus) (UniProt Q2NNR5); test: Dissociation constant (KB) […] was evaluated in vitro in isolated guinea pig tracheal strips
T1 sequence (whole entry): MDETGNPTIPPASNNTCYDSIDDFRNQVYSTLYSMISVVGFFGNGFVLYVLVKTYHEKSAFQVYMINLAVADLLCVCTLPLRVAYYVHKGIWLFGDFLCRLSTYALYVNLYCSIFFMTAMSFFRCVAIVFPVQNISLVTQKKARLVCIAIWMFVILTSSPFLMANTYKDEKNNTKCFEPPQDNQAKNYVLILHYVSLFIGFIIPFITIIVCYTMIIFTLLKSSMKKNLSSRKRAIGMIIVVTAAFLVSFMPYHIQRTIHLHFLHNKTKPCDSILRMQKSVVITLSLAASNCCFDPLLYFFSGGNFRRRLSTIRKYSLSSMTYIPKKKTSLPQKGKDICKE

[2] = system: Cavia porcellus; test: Compound (50 mg/kg, intraperitoneally) was tested in spontaneously breathing, conscious guinea pigs challenged with aerosolized LTD4 (30-min pretreatment); assay type: functional
[3] = species: Cavia porcellus; test: Percent inhibition of the leukotriene D4 (LTD4)-induced contraction of guinea pig tracheal spirals at 4 uM concentration; assay type: functional; details: Trachea
Summary of the method: (§1)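 Guinea pig tracheal spirals were split into paired sections in 10 mL baths of modified Krebs at 37 °C, gassed with 95% O₂/5% CO₂, under 2 g resting tension. After 60 min equilibration (washes every 15 min), reproducible contractions to 8 nM LTD₄ or 8 nM LTE₄ were obtained. Compound was added for 10 min, then agonist challenge repeated; percent inhibition is relative to the vehicle-treated paired section.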

[4] = species: Cavia porcellus; test: Percent inhibition of the leukotriene E4 (LTE4)-induced contraction of guinea pig tracheal spirals at 1 uM concentration; details: Trachea
[5] = species: Cavia porcellus; test: Inhibition of the leukotriene D4 (LTD4)-induced contraction of guinea pig tracheal spirals at 10 uM concentration; assay type: functional; details: Trachea; summary of the method: as §1
[6] = species: Cavia porcellus; test: Percent inhibition of the leukotriene D4 (LTD4)-induced contraction of guinea pig tracheal spirals at 100 uM concentration; assay type: functional; details: Trachea; summary of the method: as §1
[7] = system: Cavia porcellus; test: Compound (50 mg/kg, intraperitoneally) was tested in spontaneously breathing, conscious guinea pigs challenged with aerosolized LTD4 (60-min pretreatment); assay type: functional
[8] = species: Cavia porcellus; test: Percent inhibition of the leukotriene D4 (LTD4)-induced contraction of guinea pig tracheal spirals at 1 uM concentration; assay type: functional; details: Trachea; summary of the method: as §1
[9] = species: Cavia porcellus; test: Percent inhibition of the leukotriene E4 ([…])-induced contraction of guinea pig tracheal spirals at 1 uM concentration; NS means data was not statistically significant.; assay type: functional; details: Trachea; summary of the method: as §1
[10] = species: Cavia porcellus; test: Percent inhibition of the leukotriene E4 (LTE4)-induced contraction of guinea pig tracheal spirals at 10 uM concentration; assay type: functional; details: Trachea; summary of the method: as §1
[11] = species: Cavia porcellus; test: Percent inhibition of the leukotriene E4 (LTE4)-induced contraction of guinea pig tracheal spirals at 5 uM concentration; assay type: functional; details: Trachea; summary of the method: as §1
[12] = species: Cavia porcellus; test: Percent inhibition of the leukotriene D4 (LTD4)-induced contraction of guinea pig tracheal spirals at 10 uM concentration; NS means data was not statistically significant.; assay type: functional; details: Trachea; summary of the method: as §1
[13] = species: Cavia porcellus; test: Percent inhibition of the leukotriene E4 -induced contraction of guinea pig tracheal spirals at 1 uM concentration; assay type: functional; details: Trachea; summary of the method: as §1
[14] = species: Cavia porcellus; test: Percent inhibition of the leukotriene E4 -induced contraction of guinea pig tracheal spirals at 10 uM concentration; assay type: functional; details: Trachea; summary of the method: as §1
[15] = species: Cavia porcellus; test: Percent inhibition of the leukotriene E4 (LTE4)-induced contraction of guinea pig tracheal spirals at 50 uM concentration; assay type: functional; details: Trachea; summary of the method: as §1
[16] = species: Cavia porcellus; test: Percent inhibition of the leukotriene D4 (LTD4)-induced contraction of guinea pig tracheal spirals at 5 uM concentration; assay type: functional; details: Trachea; summary of the method: as §1
[17] = species: Cavia porcellus; test: Percent inhibition of the leukotriene D4 (LTD4)-induced contraction of guinea pig tracheal spirals at 10 uM concentration; NS means data was not statistically significant; assay type: functional; details: Trachea; summary of the method: as §1
[18] = species: Cavia porcellus; test: Percent inhibition of the leukotriene E4 (LTE4)-induced contraction of guinea pig tracheal spirals at 10 uM concentration; NS means data was not statistically significant.; assay type: functional; details: Trachea; summary of the method: as §1
[19] = species: Cavia porcellus; test: Percent inhibition of the leukotriene D4 (LTD4)-induced contraction of guinea pig tracheal spirals at 10 uM concentration; assay type: functional; details: Trachea; summary of the method: as §1
[20] = biological target: T1, Cysteinyl leukotriene receptor 1 (Cavia porcellus); test: Dissociation constant (KB) versus Cysteinyl leukotriene D4 receptor was evaluated in vitro in isolated guinea pig tracheal strips
[21] = species: Cavia porcellus; test: Percent inhibition of the leukotriene E4 (LTE4)-induced contraction of guinea pig tracheal spirals at 1 uM concentration; assay type: functional; details: Trachea; summary of the method: as §1
[22] = species: Cavia porcellus; test: Percent inhibition of the leukotriene D4 (LTD4)-induced contraction of guinea pig tracheal spirals at 10 uM concentration; NS meana data was not statistically significant; assay type: functional; details: Trachea; summary of the method: as §1

## CCCc1c(OCc2cccc(/C=C/C(=O)O)c2)ccc(C(C)=O)c1O
[1]
  Kb: 630 nM
[2]
  Protection: 19%
[3]
  inhibition at 4 µM: 66%
[4]
  inhibition at 1 µM: 41%

## CCCc1c(OCc2cccc(C(=O)O)c2)ccc(C(C)=O)c1O
[5]
  inhibition at 10 µM: 50%
[6]
  inhibition at 100 µM: 100%

## CCCc1c(OCc2ccc(C(=O)O)cc2F)ccc(C(C)=O)c1O
[1]
  Kb: 520 nM
[2]
  Protection: 18%
[7]
  Protection: 0%
[5]
  inhibition at 10 µM: 99%

## CCCc1c(OCc2ccc(C(=O)O)c(Br)c2)ccc(C(C)=O)c1O
[1]
  Kb: 170 nM
[7]
  Protection: 69%
[8]
  inhibition at 1 µM: 30%

## CCCc1c(OCc2ccc(C(=O)O)cc2OC)ccc(C(=O)CC)c1O
[9]
  inhibition: Not statistically significant
[10]
  inhibition at 10 µM: 97%
[11]
  inhibition at 5 µM: 73%

## CCCc1c(OCc2ccccc2C(=O)O)ccc(C(C)=O)c1O
[12]
  inhibition: Not statistically significant
[6]
  inhibition at 100 µM: 91%

## COc1cc(C(=O)O)ccc1COc1ccc(C(C)=O)c(O)c1Cc1ccccc1
[13]
  inhibition at 1 µM: 39%
[14]
  inhibition at 10 µM: 100%

## CCCc1c(OCc2ccc(C(=O)O)cc2OC)ccc(C(N)=O)c1O
[15]
  inhibition at 50 µM: 86%
[5]
  inhibition at 10 µM: 72%

## C/C=C(\c1ccccc1)c1c(OCc2ccc(C(=O)O)cc2OC)ccc(C(C)=O)c1O
[16]
  inhibition at 5 µM: 24%

## COc1cc(C(=O)O)ccc1COc1ccc2c(C)cc(=O)oc2c1
[17]
  inhibition: Not statistically significant

## CCCc1c(OCc2ccc(C(=O)O)cc2OC)ccc2c(C)cc(=O)oc12
[2]
  Protection: 27%
[5]
  inhibition at 10 µM: 78%
[3]
  inhibition at 4 µM: 44%

## CCCc1cc2c(C)cc(=O)oc2cc1OCc1ccc(C(=O)O)cc1OC
[18]
  inhibition: Not statistically significant

## CCCc1c(OCc2ccc(C(=O)O)cc2OC)ccc(C=O)c1O
[19]
  inhibition at 10 µM: 54%

## CCCc1c(OCCCCc2nnn[nH]2)ccc(C(C)=O)c1O [TOMELUKAST]
[20]
  Kb: 180 nM
[7]
  Protection: 49%

## COc1cc(C(=O)O)ccc1COc1ccc(C(C)=O)c(O)c1CC(C)C
[21]
  inhibition at 1 µM: 22%

## CCC(C)c1c(OCc2ccc(C(=O)O)cc2OC)ccc(C(C)=O)c1O (centres undefined)
[16]
  inhibition at 5 µM: 85%
[5]
  inhibition at 10 µM: 100%

## CCCc1c(OCCC[S+]([O-])CC(=O)O)ccc(C(C)=O)c1O (centres undefined)
[12]
  inhibition: Not statistically significant

## COc1cc(C(=O)O)ccc1COc1ccc(C(C)=O)c(O)c1C=C(C)C
[11]
  inhibition at 5 µM: 69%

## COc1cc(C(=O)O)ccc1COc1ccc(C(C)=O)c(O)c1
[22]
  inhibition: Not statistically significant

## CCCN(Cc1ccc(C(=O)O)cc1OC)c1ccc(C(C)=O)c(O)c1
[10]
  inhibition at 10 µM: 24%
[15]
  inhibition at 50 µM: 35%
